{"source": "ChEMBL document CHEMBL4196248", "about": "“Callyspongidic Acids: Amphiphilic Diacids from the Tropical Eastern Pacific Sponge Callyspongia cf. californica” (J Nat Prod, 2018)", "key": {"[1]": {"system": "Escherichia coli", "test": "Antimicrobial activity against Escherichia coli ATCC 25922 at 32 ug/ml measured after 20 hrs by spectrophotometric method", "assay_type": "functional, organism-based", "summary_of_the_method": "(§1)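 Whole-cell growth-inhibition panel: Gram-negative E. coli ATCC25922, K. pneumoniae ATCC700603, P. aeruginosa PAO1 and A. baumannii CL5973, plus fungi A. fumigatus ATCC46645 and C. albicans ATCC64124. Method follows earlier-described protocols. Highest concentration tested 32 μg/mL.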"}, "[2]": {"system": "Acinetobacter baumannii", "test": "Antimicrobial activity against Acinetobacter baumannii CL5973 at 32 ug/ml measured after 20 hrs by spectrophotometric method", "assay_type": "functional, organism-based", "summary_of_the_method": "as §1"}, "[3]": {"system": "Candida albicans", "test": "Antimicrobial activity against Candida albicans ATCC 64124 at 32 ug/ml measured after 20 hrs by spectrophotometric method", "assay_type": "functional, organism-based", "summary_of_the_method": "as §1"}, "[4]": {"system": "Aspergillus fumigatus", "test": "Antimicrobial activity against Aspergillus fumigatus ATCC 46645 at 32 ug/ml measured after 30 hrs by resazurin dye based assay", "assay_type": "functional, organism-based", "summary_of_the_method": "as §1"}, "[5]": {"system": "Staphylococcus aureus", "test": "Antimicrobial activity against methicillin-sensitive Staphylococcus aureus ATCC 29213 at 32 ug/ml measured after 20 hrs by spectrophotometric method", "assay_type": "functional, organism-based"}, "[6]": {"system": "Klebsiella pneumoniae", "test": "Antimicrobial activity against Klebsiella pneumoniae ATCC 700603 at 32 ug/ml measured after 20 hrs by spectrophotometric method", "assay_type": "functional, organism-based", "summary_of_the_method": "as §1"}, "[7]": {"system": "A2058", "test": "Cytotoxicity against human A2058 cells measured after 24 hrs by MTT assay", "assay_type": "functional, cell-based", "details": "A2058, 24 h", "summary_of_the_method": "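Human-derived A2058 epithelial melanoma cells, run alongside a panel of other human tumour lines by a previously reported protocol; IC50 values derived.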"}, "[8]": {"system": "Staphylococcus aureus", "test": "Antimicrobial activity against methicillin-resistant Staphylococcus aureus MB5393 at 32 ug/ml measured after 20 hrs by spectrophotometric method", "assay_type": "functional, organism-based"}, "[9]": {"system": "Pseudomonas aeruginosa", "test": "Antimicrobial activity against Pseudomonas aeruginosa PAO1 at 32 ug/ml measured after 20 hrs by spectrophotometric method", "assay_type": "functional, organism-based", "summary_of_the_method": "as §1"}, "[10]": {"system": "Aspergillus fumigatus", "test": "Antimicrobial activity against Aspergillus fumigatus ATCC 46645 at 4 ug/ml measured after 30 hrs by resazurin dye based assay", "assay_type": "functional, organism-based"}, "[11]": {"system": "Klebsiella pneumoniae", "test": "Antimicrobial activity against Klebsiella pneumoniae ATCC 700603 at 4 ug/ml measured after 20 hrs by spectrophotometric method", "assay_type": "functional, organism-based"}, "[12]": {"system": "Pseudomonas aeruginosa", "test": "Antimicrobial activity against Pseudomonas aeruginosa PAO1 at 4 ug/ml measured after 20 hrs by spectrophotometric method", "assay_type": "functional, organism-based"}, "[13]": {"system": "Escherichia coli", "test": "Antimicrobial activity against Escherichia coli ATCC 25922 at 4 ug/ml measured after 20 hrs by spectrophotometric method", "assay_type": "functional, organism-based"}, "[14]": {"system": "Candida albicans", "test": "Antimicrobial activity against Candida albicans ATCC 64124 at 4 ug/ml measured after 20 hrs by spectrophotometric method", "assay_type": "functional, organism-based"}, "[15]": {"system": "Acinetobacter baumannii", "test": "Antimicrobial activity against Acinetobacter baumannii CL5973 at 4 ug/ml measured after 20 hrs by spectrophotometric method", "assay_type": "functional, organism-based"}, "[16]": {"system": "Staphylococcus aureus", "test": "Antimicrobial activity against methicillin-sensitive Staphylococcus aureus ATCC 29213 at 4 ug/ml measured after 20 hrs by spectrophotometric method", "assay_type": "functional, organism-based"}, "[17]": {"system": "Staphylococcus aureus", "test": "Antimicrobial activity against methicillin-resistant Staphylococcus aureus MB5393 at 4 ug/ml measured after 20 hrs by spectrophotometric method", "assay_type": "functional, organism-based"}}, "note": "pIC50: −log10 of the molar value. The source made the active and inactive calls. The rule behind the calls is not given here."}
{"smiles": "CCCCCCCCCCCC[C@H](C(=O)O)[C@@](O)(Cc1ccc(O)cc1)C(=O)O", "values": [{"measurement": "Activity", "setting": "[1]", "value": "inactive"}, {"measurement": "Activity", "setting": "[2]", "value": "inactive"}, {"measurement": "Activity", "setting": "[3]", "value": "inactive"}, {"measurement": "Activity", "setting": "[4]", "value": "inactive"}, {"measurement": "Activity", "setting": "[5]", "value": "inactive"}, {"measurement": "Activity", "setting": "[6]", "value": "inactive"}, {"measurement": "pIC50", "setting": "[7]", "value": 4.52}, {"measurement": "Activity", "setting": "[8]", "value": "inactive"}, {"measurement": "Activity", "setting": "[9]", "value": "inactive"}]}
{"smiles": "CCCCCCCCCC[C@H](C(=O)O)[C@@](O)(Cc1ccc(O)cc1)C(=O)O", "values": [{"measurement": "Activity", "setting": "[1]", "value": "inactive"}, {"measurement": "Activity", "setting": "[2]", "value": "inactive"}, {"measurement": "Activity", "setting": "[3]", "value": "inactive"}, {"measurement": "Activity", "setting": "[4]", "value": "inactive"}, {"measurement": "Activity", "setting": "[5]", "value": "inactive"}, {"measurement": "Activity", "setting": "[6]", "value": "inactive"}, {"measurement": "pIC50", "setting": "[7]", "value": 4.59}, {"measurement": "Activity", "setting": "[8]", "value": "inactive"}, {"measurement": "Activity", "setting": "[9]", "value": "inactive"}]}
{"smiles": "CCCCCCCCCCC[C@H](C(=O)O)[C@@](O)(Cc1ccc(O)cc1)C(=O)O", "values": [{"measurement": "Activity", "setting": "[10]", "value": "inactive"}, {"measurement": "Activity", "setting": "[11]", "value": "inactive"}, {"measurement": "Activity", "setting": "[12]", "value": "inactive"}, {"measurement": "Activity", "setting": "[13]", "value": "inactive"}, {"measurement": "pIC50", "setting": "[7]", "value": 5.49}, {"measurement": "Activity", "setting": "[14]", "value": "inactive"}, {"measurement": "Activity", "setting": "[15]", "value": "inactive"}, {"measurement": "Activity", "setting": "[16]", "value": "inactive"}, {"measurement": "Activity", "setting": "[17]", "value": "inactive"}]}
{"smiles": "CCCCCC/C=C\\CCCC[C@H](C(=O)O)[C@@](O)(Cc1ccc(O)cc1)C(=O)O", "values": [{"measurement": "Activity", "setting": "[1]", "value": "inactive"}, {"measurement": "Activity", "setting": "[2]", "value": "inactive"}, {"measurement": "Activity", "setting": "[3]", "value": "inactive"}, {"measurement": "Activity", "setting": "[4]", "value": "inactive"}, {"measurement": "Activity", "setting": "[5]", "value": "inactive"}, {"measurement": "Activity", "setting": "[6]", "value": "inactive"}, {"measurement": "pIC50", "setting": "[7]", "value": "< 4.52"}, {"measurement": "Activity", "setting": "[8]", "value": "inactive"}, {"measurement": "Activity", "setting": "[9]", "value": "inactive"}]}
